# Source: ChEMBL document CHEMBL3271971, “Antineoplastic and biochemical properties of arylsulfonylhydrazones of 2-formylpyridine N-oxide” (J Med Chem, 1976)
# What was measured:
# [1] = Antineoplastic activity against mouse S180A cells allografted in CD-1 mouse assessed as maximum dose required for increase in mouse survival administered qd for 6 days; assay type: functional
# [2] = Antineoplastic activity against mouse S180A cells allografted in CD-1 mouse assessed as mouse survival at maximum effective dose administered qd for 6 days measured for 50 days relative to control; assay type: functional
# Outline: (§1)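 Sarcoma 180 ascites cells were transplanted from a donor mouse bearing a 7-day tumour. Each agent was tested at 10–60 mg/kg/day, once daily for six consecutive days, starting 24 h after transplantation, in groups of 5–10 mice. Pooled untreated controls totalled 40 mice. Mice surviving beyond 50 days were counted as 50-day survivors, and body-weight change over therapy served as the toxicity index.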
# [3] = Antineoplastic activity against mouse S180A cells allografted in CD-1 mouse assessed as average survival at maximum effective dose administered qd for 6 days (reference value: 12.5 +/- 0.3 days); assay type: functional; outline: as §1
# [4] = Antineoplastic activity against mouse S180A cells allografted in CD-1 mouse assessed as average survival at maximum effective dose administered qd for 6 days relative to control; assay type: functional; outline: as §1
# Mus musculus = test: Toxicity in CD-1 mouse allografted with mouse S180A cells assessed as change in body weight at maximum effective dose administered qd for 6 days (reference value: 23.2%); assay type: organism-based; details: 144 h
SMILES,Activity [1],Survival [2],Survival [3],T/C [4],Activity (Mus musculus)
O=S(=O)(N/N=C/c1cccc[n+]1[O-])c1ccccc1,40 mg/kg,40%,42.4 days,339%,-5.2%
Cc1ccc(S(=O)(=O)N/N=C/c2ccc[n+]([O-])c2)cc1,60 mg/kg,0%,13.6 days,109%,0%
Cc1ccc(S(=O)(=O)N/N=C/c2cc[n+]([O-])cc2)cc1,60 mg/kg,0%,15.4 days,123%,17.7%
CS(=O)(=O)N/N=C/c1cccc[n+]1[O-],60 mg/kg,0%,15.4 days,123%,20%
O=S(=O)(Cc1ccccc1)N/N=C/c1cccc[n+]1[O-],40 mg/kg,40%,35.2 days,282%,-0.3%
Cc1ccc(C(=O)N/N=C/c2cccc[n+]2[O-])cc1,60 mg/kg,0%,11.2 days,90%,10.2%
Cc1ccc(S(=O)(=O)N/N=C/c2ccccn2)cc1,10 mg/kg,0%,15.4 days,123%,20.1%
Cc1ccc(S(=O)(=O)N/N=C/c2cccnc2)cc1,60 mg/kg,0%,13.2 days,106%,12.6%
O=S(=O)(Cc1ccccc1)N/N=C/c1ccncc1,60 mg/kg,0%,21.2 days,169%,-3.3%
CS(=O)(=O)N/N=C/c1ccncc1,20 mg/kg,0%,13.4 days,107%,18.6%
Cc1ccc(C(=O)N/N=C/c2ccccn2)cc1,60 mg/kg,0%,11.8 days,94%,17.4%
Cc1ccc(S(=O)(=O)N/N=C/c2ccccc2[N+](=O)[O-])cc1,60 mg/kg,0%,13.2 days,105%,2.1%
O=S(=O)(N/N=C/c1ccc2ccccc2[n+]1[O-])c1ccccc1,20 mg/kg,0%,13.6 days,109%,2.6%
O=S(=O)(N/N=C/c1c2ccccc2cc[n+]1[O-])c1ccccc1,10 mg/kg,0%,13.4 days,107%,1.6%
Cc1ccc(S(=O)(=O)N/N=C/c2ccncc2)cc1,60 mg/kg,10%,28.2 days,226%,-0.9%
Cc1ccc(S(=O)(=O)N/N=C/c2ccccc2)cc1,20 mg/kg,0%,14.4 days,115%,15.1%
